Results published in ChEMBL document CHEMBL1759862, “Tricyclic compounds containing nonenolizable cyano enones. A novel class of highly potent anti-inflammatory and cytoprotective agents” (J Med Chem, 2011).
Calls of active or inactive are those of the source. No cut-off for these calls is given here.

Legend:
[1] = Antiinflammatory activity in CD-1 mouse Macrophage assessed as inhibition of IFN-gamma induced NO production after 48 hrs by Griess reaction; assay type: functional, cell-based
[2] = Cytotoxicity against CD-1 mouse macrophages at 10 uM; assay type: cell-based; settings: macrophage
[3] = target: NAD(P)H dehydrogenase [quinone] 1 (Mus musculus) (UniProt Q64669); test: Induction of NQO1 activity in mouse Hepa-1c1c7 cells after 48 hrs; assay type: cell-based
[4] = test system: RAW264.7; test: Antiinflammatory activity in mouse RAW264.7 cells assessed as inhibition of IFN-gamma induced NO production after 24 hrs by Griess reaction; assay type: functional, cell-based
Summary of the method: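 RAW 264.7 cells exposed to serial concentrations of compound together with IFN-γ (10 ng/mL) for 24 h; NO in supernatants quantified by Griess reaction. IC50 tested over 0.1 pM to 10 μM in 10-fold steps; values averaged from two separate experiments.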

[5] = test system: RAW264.7; test: Induction of HO-1 expression in mouse RAW264.7 cells at 100 nM after 6 hrs by Western blotting; assay type: functional, cell-based
Summary of the method: (§1)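 RAW 264.7 macrophages were exposed to compound at 10–100 nM for 6 h. HO-1 protein was detected by Western blot of total cell lysates.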

[6] = test system: RAW264.7; test: Induction of HO-1 expression in mouse RAW264.7 cells at 10 nM after 6 hrs by Western blotting; assay type: functional, cell-based; summary of the method: as §1
[7] = test system: RAW264.7; test: Induction of HO-1 expression in mouse RAW264.7 cells at 300 nM after 6 hrs by Western blotting; assay type: functional, cell-based
Summary of the method: (§2)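 RAW cells treated with compound for 6 h (30–300 nM range); HO-1 detected in total cell lysates by Western blot.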

[8] = test system: RAW264.7; test: Induction of HO-1 expression in mouse RAW264.7 cells at 30 nM after 6 hrs by Western blotting; assay type: functional, cell-based; summary of the method: as §2
[9] = Mus musculus, CD-1, Macrophage, 48 h

Sequence of NAD(P)H dehydrogenase [quinone] 1 (Mus musculus) (Q64669 whole entry): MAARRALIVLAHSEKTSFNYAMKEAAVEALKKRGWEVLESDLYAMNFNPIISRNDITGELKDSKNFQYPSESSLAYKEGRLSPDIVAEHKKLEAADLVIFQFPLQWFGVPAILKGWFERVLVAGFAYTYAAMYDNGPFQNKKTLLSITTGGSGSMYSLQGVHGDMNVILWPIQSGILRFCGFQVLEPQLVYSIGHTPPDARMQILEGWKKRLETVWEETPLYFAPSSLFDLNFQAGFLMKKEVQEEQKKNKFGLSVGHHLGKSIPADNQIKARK

SMILES | Activity [2] | IC50 ([4]; Mus musculus, RAW264.7, 24 h) [µM] | other results
CC1(C)C(=O)C(C#N)=C[C@@]2(C)C3=CC(=O)C=C[C@@]3(C)CC[C@H]12 | Non-toxic |  | IC50 [1, 9]: 0.058 µM; CD [3]: 140 nM
CC1(C)C(=O)C(C#N)=C[C@@]2(C)C3=CC(=O)C(C#N)=C[C@@]3(C)CC[C@H]12 | Non-toxic |  | IC50 [1, 9]: 0.0013 µM; CD [3]: 19 nM
CC1(C)C(=O)C(C#N)=C[C@@]2(C)C3=CC(=O)CC[C@@]3(C)CC[C@H]12 | Non-toxic |  | IC50 [1, 9]: 0.026 µM
C#C[C@]12C=C(C#N)C(=O)C=C1[C@@]1(C)C=C(C#N)C(=O)C(C)(C)[C@@H]1CC2 [listing 1 of 2 here] |  |  | IC50 ([4]; raw264.7): 0.003 µM
CC1(C)C(=O)C(C#N)=C[C@]2(C)C3=CC(=O)C(C#N)=C[C@]3(C)CC[C@@H]12 [listing 1 of 2 here] |  |  | IC50 ([1]; macrophage): 0.014 µM
C#C[C@]12C=C(C#N)C(=O)C=C1[C@@]1(C)C=C(C#N)C(=O)C(C)(C)[C@@H]1CC2 [listing 2 of 2 here] |  |  | Activity [5]: Active; CD [3]: 2.7 nM; Activity [6]: Active
CC1(C)C(=O)C(C#N)=C[C@]2(C)C3=CC(=O)C(C#N)=C[C@]3(C#C[Si](C)(C)C)CC[C@@H]12 |  |  | Activity [5]: Active; CD [3]: 3 nM; Activity [6]: Active
CC1(C)C(=O)C(C#N)=C[C@]2(C)C3=CC(=O)C(C#N)=C[C@]3(C)CC[C@@H]12 [listing 2 of 2 here] |  |  | CD [3]: 150 nM
CC1(C)C(=O)C(C#N)=C[C@]2(C)C3=CC(=O)C=C[C@]3(C)CC[C@@H]12 |  |  | CD [3]: 170 nM
CC1(C)C(=O)C(C#N)=C[C@]2(C)C3=CC(=O)C(C#N)=C[C@]3(C#C[Si](C)(C)C(C)(C)C)CCC12 (mixture of isomers) |  | 0.08 | CD [3]: 150 nM
CC1(C)C(=O)C(C#N)=C[C@]2(C)C3=CC(=O)CCCC3(F)CC[C@@H]12 (mixture of isomers) |  | 0.36 | 
CC1(C)C(=O)C(C#N)=C[C@]2(C)C3=CC(=O)C(C#N)=C[C@]3(C#Cc3nccs3)CCC12 (mixture of isomers) |  | 0.01 | Activity [7]: Active; Activity [8]: Active; CD [3]: 35 nM
CC1(C)C(=O)C(C#N)=C[C@]2(C)C3=CC(=O)C(C(N)=O)=C[C@]3(C)CC[C@@H]12 (racemic) | Non-toxic |  | 
CC(=O)O[C@@H]1CCC=C2[C@@]3(C)C=C(C#N)C(=O)C(C)(C)[C@@H]3CC[C@]21C (racemic) | Non-toxic |  | 
CC1(C)C(=O)C(C#N)=C[C@]2(C)C3=CCC[C@@H](O)[C@]3(C)CC[C@@H]12 (racemic) | Non-toxic |  | 
CC1(C)C(=O)C(C#N)=C[C@]2(C)C3=CC(=O)C[C@@H](O)[C@]3(C)CC[C@@H]12 (racemic) | Non-toxic |  | 
COC(=O)C#C[C@]12C=C(C#N)C(=O)C=C1[C@@]1(C)C=C(C#N)C(=O)C(C)(C)[C@@H]1CC2 (racemic) |  | 0.02 | Activity [7]: Active; Activity [8]: Active; CD [3]: 85 nM
CC1(C)C(=O)C(C#N)=C[C@]2(C)C3=CC(=O)CC[C@]3(CO)CC[C@@H]12 (racemic) |  | 0.35 | 
CC1(C)C(=O)C(C#N)=C[C@]2(C)C3=CC(=O)CC[C@]3(CO[Si](C)(C)C(C)(C)C)CC[C@@H]12 (racemic) |  | 0.48 | 

SMILES | Activity [2] | IC50 ([4]; Mus musculus, RAW264.7, 24 h) [µM] | other results
CC1(C)C(=O)C(C#N)=C[C@]2(C)C3=CC(=O)C(C#N)=C[C@]3(C#CC(=O)O)CC[C@@H]12 (racemic) |  | 0.1 | CD [3]: 150 nM
C#CC#C[C@]12C=C(C#N)C(=O)C=C1[C@@]1(C)C=C(C#N)C(=O)C(C)(C)[C@@H]1CC2 (racemic) |  | 0.003 | Activity [7]: Active; Activity [8]: Active
CC1(C)C(=O)C(C#N)=C[C@]2(C)C3=CC(=O)CC[C@]3(C=O)CC[C@@H]12 (racemic) |  | 0.083 | 
CC(C)(C)OC(=O)NC[C@]12CCC(=O)C=C1[C@@]1(C)C=C(C#N)C(=O)C(C)(C)[C@@H]1CC2 (racemic) |  | 0.064 | 
CC1(C)C(=O)C(C(=O)O)=C[C@]2(C)C3=CC(=O)C(C#N)=C[C@]3(C)CC[C@@H]12 (racemic) | Non-toxic |  | IC50 [1, 9]: > 0.6 µM
CC1(C)C(=O)C(C#N)=C[C@]2(C)C3=CC(=O)CC[C@]3(C#N)CC[C@@H]12 (racemic) |  | 0.064 | 
COC(=O)C1=C[C@]2(C)C3=CC(=O)C(C#N)=C[C@]3(C)CC[C@H]2C(C)(C)C1=O (racemic) | Non-toxic |  | IC50 [1, 9]: > 0.06 µM
CC(=O)OC[C@]12CCC(=O)C=C1[C@@]1(C)C=C(C#N)C(=O)C(C)(C)[C@@H]1CC2 (racemic) |  | 0.085 | 
CC1(C)C(=O)C(C#N)=C[C@]2(C)C3=CC(=O)CC[C@]3(C)CC[C@@H]12 (racemic) | Non-toxic | 0.057 | IC50 [1, 9]: 0.019 µM
COC(=O)[C@]12CCC(=O)C=C1[C@@]1(C)C=C(C#N)C(=O)C(C)(C)[C@@H]1CC2 (racemic) |  | 0.29 | 
CC1(C)C(=O)C(C#N)=C[C@]2(C)C3=CC(=O)CC[C@]3(C(=O)OCOCC[Si](C)(C)C)CC[C@@H]12 (racemic) |  | 0.15 | 
CC1(C)C(=O)C(C#N)=C[C@]2(C)C3=CC(=O)CC[C@]3(C(=O)O)CC[C@@H]12 (racemic) |  | 0.083 | 
CC1(C)C(=O)C(C#N)=C[C@]2(C)C3=CC(=O)CC[C@]3(C(N)=O)CC[C@@H]12 (racemic) |  | > 10 | 
COC[C@]12CCC(=O)C=C1[C@@]1(C)C=C(C#N)C(=O)C(C)(C)[C@@H]1CC2 (racemic) |  | 0.04 | 
CC1(C)C(=O)C(C#N)=C[C@]2(C)C3=CC(=O)CC[C@]3(CN)CC[C@@H]12 (racemic) |  | 0.24 | 
CC[C@]12CCC(=O)C=C1[C@@]1(C)C=C(C#N)C(=O)C(C)(C)[C@@H]1CC2 (racemic) |  | 0.08 | 
C#C[C@]12CCC(=O)C=C1[C@@]1(C)C=C(C#N)C(=O)C(C)(C)[C@@H]1CC2 (racemic) |  | 0.083 | 
CC1(C)C(=O)C(C#N)=C[C@]2(C)C3=CC(=O)C(C#N)=C[C@]3(C#N)CC[C@@H]12 (racemic) |  | 0.115 | 
CC1(C)C(=O)C(C#N)=C[C@]2(C)C3=CC(=O)C(C#N)=C[C@]3(C#Cc3nccn3COCC[Si](C)(C)C)CC[C@@H]12 (racemic) |  | 0.035 | Activity [8]: Active

SMILES | Activity [2] | IC50 ([4]; Mus musculus, RAW264.7, 24 h) [µM] | other results
CC1(C)C(=O)C(C#N)=C[C@]2(C)C3=CC(=O)C(C#N)=C[C@]3(C#Cc3ncc[nH]3)CC[C@@H]12 (racemic) |  | 0.4 | 
Cc1csc(C#C[C@]23C=C(C#N)C(=O)C=C2[C@@]2(C)C=C(C#N)C(=O)C(C)(C)[C@@H]2CC3)n1 (racemic) |  | 0.02 | Activity [7]: Active; Activity [8]: Active
CC1(C)C(=O)C(C#N)=C[C@]2(C)C3=CC(=O)C(C#N)=C[C@]3(C#Cc3ccccc3)CC[C@@H]12 (racemic) |  | 0.05 | Activity [7]: Active; Activity [8]: Active
CC#C[C@]12C=C(C#N)C(=O)C=C1[C@@]1(C)C=C(C#N)C(=O)C(C)(C)[C@@H]1CC2 (racemic) |  | 0.005 | CD [3]: 7.5 nM
CCC#C[C@]12C=C(C#N)C(=O)C=C1[C@@]1(C)C=C(C#N)C(=O)C(C)(C)[C@@H]1CC2 (racemic) |  | 0.02 | 
CC1(C)C(=O)C(C#N)=C[C@]2(C)C3=CC(=O)C(C#N)=C[C@]3(C#C[Si](C)(C)C)CC[C@@H]12 (racemic) |  | 0.003 | 
CC[C@]12C=C(C#N)C(=O)C=C1[C@@]1(C)C=C(C#N)C(=O)C(C)(C)[C@@H]1CC2 (racemic) |  | 0.01 | Activity [8]: Active; CD [3]: 18 nM
C=C[C@]12C=C(C#N)C(=O)C=C1[C@@]1(C)C=C(C#N)C(=O)C(C)(C)[C@@H]1CC2 (racemic) |  | 0.01 | Activity [8]: Active; CD [3]: 30 nM
CC(=O)O[C@@H]1CC(=O)C=C2[C@@]3(C)C=C(C#N)C(=O)C(C)(C)[C@@H]3CC[C@]21C (racemic) | Non-toxic |  | 
CC1(C)C(=O)C(C#N)=C[C@]2(C)C3=CC(=O)C(C(=O)O)=C[C@]3(C)CC[C@@H]12 (racemic) | Non-toxic |  | 
COC(=O)C1=C[C@]2(C)CC[C@H]3C(C)(C)C(=O)C(C#N)=C[C@]3(C)C2=CC1=O (racemic) | Non-toxic |  | 
CC1(C)C(=O)C(C#N)=C[C@]2(C)C3=CC(=O)C(C#N)=C[C@]3(C)CC[C@@H]12 (racemic) | Non-toxic | 0.023 | IC50 ([1]; macrophage): 0.0021 µM
CC1(C)C(=O)C(C#N)=C[C@]2(C)C3=CC(=O)C(C#N)=C[C@]3(C#CC#N)CC[C@@H]12 (racemic) |  | 0.004 | Activity [8]: Active
CC1(C)C(=O)C(C#N)=C[C@]2(C)C3=CC(=O)C=C[C@]3(C)CC[C@@H]12 (racemic) [listing 1 of 2 here] | Non-toxic | 0.087 | 
CC1(C)C(=O)C(C#N)=C[C@]2(C)C3=CC(=O)C=C[C@]3(C)CC[C@@H]12 (racemic) [listing 2 of 2 here] |  |  | CD [3]: 160 nM
COC(=O)[C@]12CCC(C)(C)C[C@H]1[C@H]1C(=O)C=C3[C@@]4(C)C=C(C#N)C(=O)C(C)(C)[C@@H]4CC[C@@]3(C)[C@]1(C)CC2 [BARDOXOLONE METHYL] | Non-toxic |  | IC50 [1, 9]: 0.0002 µM
C[C@@H]1C[C@H]2[C@@H]3CCC4=CC(=O)C=C[C@]4(C)[C@@]3(F)[C@@H](O)C[C@]2(C)[C@@]1(O)C(=O)CO [DEXAMETHASONE] |  | 0.02 | 
C[C@]12CCC(=O)C=C1CC[C@@H]1[C@@H]2[C@@H](O)C[C@@]2(C)[C@H]1CC[C@]2(O)C(=O)CO [HYDROCORTISONE] | Non-toxic | 0.061 | IC50 [1, 9]: 0.01 µM
